According to ChEMBL document CHEMBL1137687, “Anti-HIV evaluation of benzo[d]isothiazole hydrazones” (Eur J Med Chem, 2009):

Assays:
[1] = Cytotoxicity against mock-infected human MT4 cells after 4 days by MTT assay; format: cell-based
Outline: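 Mock-infected MT-4 cells, 1 × 10⁴ per well in RPMI 1640 with 10% FCS, 37 °C, 5% CO₂. Exposed to serial compound dilutions from a 100 mM DMSO stock diluted in medium, in parallel with the antiviral assay. Viability read by MTT. CC₅₀ taken as concentration reducing viability of mock-infected cells by 50%.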

[2] = tested on: Human immunodeficiency virus 1; experiment: Antiviral activity against wild type HIV1 3B assessed as protection as protection against virus-induced cytopathogenicity after 4 days by MTT assay; format: functional; conditions: Human immunodeficiency virus 1, 3B, 96 h
Outline: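 HIV-1 IIIB from supernatants of persistently infected H9/IIIB cells. MT-4 cells, 1 × 10⁴ per well in RPMI 1640 with 10% FCS, exposed to serial compound dilutions (100 mM DMSO stock diluted in medium). Virus inoculum sized in CCID₅₀ to give complete cytopathogenicity by day 4. Incubated at 37 °C, then viability read by MTT. EC₅₀ taken as concentration giving 50% protection from virus-induced cytopathogenicity.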

[3] = tested on: Human immunodeficiency virus 1; experiment: Antiviral activity against NNRTI-resistant HIV1 with reverse transcriptase Y181C mutation in human MT4 cells assessed as protection against virus-induced cytopathogenicity after 4 days by MTT assay; format: functional, organism-based; conditions: Human immunodeficiency virus 1, MT4, 96 h
Outline: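 Y181C virus (NIH N119) came from an AZT-sensitive clinical isolate passaged in CEM then MT-4 cells with nevirapine; stock 1.2×10⁸ CCID50/mL. It infected 1×10⁴ MT-4 cells/well (RPMI 1640, 10% FCS, 37 °C, 5% CO2) with compound dilutions from 100 mM DMSO stock, at a dose giving full cytopathogenicity by day 4. Readout MTT; EC50 = 50% protection.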

[4] = tested on: Human immunodeficiency virus 1; experiment: Antiviral activity against NNRTI-resistant HIV1 3B with reverse transcriptase K103N+Y181C mutation in human MT4 cells assessed as protection against virus-induced cytopathogenicity after 4 days by MTT assay; format: functional, organism-based; conditions: Human immunodeficiency virus 1, 3B, MT4, 96 h
Outline: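 MT-4 cells (RPMI 1640, 10% FCS, 37 °C, 5% CO2), 1×10⁴/well, with compound serial dilutions from 100 mM DMSO stock, infected with K103N+Y181C virus (NIH A17, from IIIB passaged in H9 cells with BI-RG 587; stock 2.1×10⁷ CCID50/mL) at dose giving full cytopathogenicity by day 4. MTT viability; EC50 = 50% protection.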

[5] = tested on: Human immunodeficiency virus 1; experiment: Antiviral activity against NNRTI-resistant HIV1 3B with reverse transcriptase K103R+V179D+P225H mutation in human MT4 cells assessed as protection against virus-induced cytopathogenicity after 4 days by MTT assay; format: functional, organism-based; conditions: Human immunodeficiency virus 1, 3B, MT4, 96 h
Outline: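 K103R+V179D+P225H (EFV^R) virus, from IIIB passaged in MT-4 cells under efavirenz; stock 4.0×10⁷ CCID50/mL. Added to 1×10⁴ MT-4 cells/well (RPMI 1640, 10% FCS, 37 °C, 5% CO2) with compound dilutions from 100 mM DMSO stock, amount causing complete cytopathogenicity at day 4. Viability by MTT; EC50 = concentration giving 50% protection.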

Compound | CC50 at 96 h [1] | EC50 [2] | EC50 [3] | EC50 [4] | EC50 [5]
O=c1c2ccccc2sn1/N=C/c1ccc([N+](=O)[O-])cc1 | > 100 µM | 45 µM | 29 µM | 36 µM | 33 µM
O=c1c2ccccc2sn1/N=C/c1ccc(F)cc1 | 17 µM | 4.4 µM | > 17 µM | > 17 µM | ≥ 17 µM
O=c1c2ccccc2sn1/N=C/c1ccccc1[N+](=O)[O-] | 68 µM | 19 µM | 20 µM | 33 µM | 20 µM
O=c1c2ccccc2sn1/N=C/c1ccc(O)cc1O | 21 µM | > 21 µM | > 21 µM | > 21 µM | > 21 µM
Cc1ccc2sn(/N=C/c3ccc(F)cc3)c(=O)c2c1 | 15 µM | > 15 µM | > 15 µM | > 15 µM | 7.3 µM
O=c1c2ccccc2sn1/N=C/c1cccc(F)c1 | 15 µM | > 15 µM | > 15 µM | > 15 µM | 9 µM
CCCCCCCCCCC/C=N/n1sc2ccc(C)cc2c1=O | 19 µM | > 19 µM | > 19 µM | > 19 µM | > 19 µM
Cc1ccc2sn(/N=C/c3ccccc3O)c(=O)c2c1 | 30 µM | > 30 µM | > 30 µM | > 30 µM | > 30 µM
O=c1c2ccccc2sn1/N=C/c1ccc([N+](=O)[O-])cc1[N+](=O)[O-] | > 100 µM | > 100 µM | – | > 100 µM | > 100 µM
Cc1ccc2sn(/N=C/c3ccccc3Cl)c(=O)c2c1 | > 100 µM | 82 µM | 100 µM | > 100 µM | 79 µM
Cc1ccc2sn(/N=C/c3ccc(Cl)cc3)c(=O)c2c1 | 57 µM | 24 µM | 22 µM | 33 µM | 11 µM
Cc1ccc2sn(/N=C/c3cccc(Cl)c3)c(=O)c2c1 | 59 µM | > 59 µM | > 59 µM | > 59 µM | 25 µM
Cc1ccc2sn(/N=C/c3ccc(O)cc3)c(=O)c2c1 | 23 µM | > 23 µM | > 23 µM | > 23 µM | ≥ 23 µM
O=c1c2ccccc2sn1/N=C/c1ccccc1F | 20 µM | ≥ 11 µM | > 20 µM | > 20 µM | > 20 µM
Cc1ccc2sn(/N=C/c3ccc([N+](=O)[O-])cc3[N+](=O)[O-])c(=O)c2c1 | > 100 µM | > 100 µM | > 100 µM | > 100 µM | > 100 µM
O=c1c2ccccc2sn1/N=C/c1ccco1 | 18 µM | > 18 µM | > 18 µM | > 18 µM | > 18 µM
Cc1ccc2sn(/N=C/c3ccc([N+](=O)[O-])cc3)c(=O)c2c1 | > 100 µM | > 100 µM | ≥ 100 µM | > 100 µM | 72 µM
Cc1ccc2sn(/N=C/c3ccc4c(c3)OCO4)c(=O)c2c1 | > 100 µM | 33 µM | 33 µM | 47 µM | 20 µM
O=c1c2ccccc2sn1/N=C/C=C/c1ccccc1 | 18 µM | > 18 µM | > 18 µM | > 18 µM | > 18 µM
COc1cc(/C=N/n2sc3ccccc3c2=O)ccc1O | 15 µM | > 15 µM | > 15 µM | > 15 µM | > 15 µM
O=c1c2ccccc2sn1/N=C/c1ccc2c(c1)OCO2 | 17 µM | > 17 µM | > 17 µM | > 17 µM | > 17 µM
Cc1ccc2sn(/N=C/c3ccccc3[N+](=O)[O-])c(=O)c2c1 | > 100 µM | > 100 µM | > 100 µM | > 100 µM | 100 µM
